By inhibition is commonly meant the change of the read-out against control, counted positive when it falls.

The results in this text go back to ChEMBL document CHEMBL5696442, “Discovery of type II inhibitors of TGFβ-activated kinase 1 (TAK1) and mitogen-activated protein kinase kinase kinase kinase 2 (MAP4K2)” (J Med Chem, 2015).

The target in assay [1] is Cyclin-dependent kinase 10 (Homo sapiens) (UniProt Q15131). Nature of the assay: Inhibition of CDK10 Lys2 labeling site in human A-375 cells at 5 uM by KiNativ Profiling analysis relative to control. Type of assay: cell-based. The essentials:
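Intact A375 melanoma cells were treated with compound at 5 or 0.5 μM, then lysed. Lysate kinases were labeled with a lysine-reactive ATP or ADP-biotin probe (KiNativ). Inhibition is read as protection of each kinase labeling site from probe labeling.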

For assay [2], the target named is Cyclin-dependent kinase 18 (Homo sapiens) (UniProt Q07002). The assay is described as follows: Inhibition of PCTAIRE3 Lys1 labeling site harbouringSKLTENLVALKEIR in human A-375 cells at 5 uM by KiNativ Profiling analysis relative to control. Format: cell-based. The method, boiled down:
(§1)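 Live A375 melanoma cells were treated with compound at 5 or 0.5 μM, then lysed. Lysates were labeled with a lysine-reactive ATP or ADP-biotin probe. Read-out was the compound's protection of kinase labeling sites from probe labeling (KiNativ).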

For assay [3] the target is unchanged. Nature of the assay: Inhibition of PCTAIRE3 Lys1 labeling site harbouring SKLTENLVALKEIRLEHEEGAPCTAIR in human A-375 cells at 5 uM by KiNativ Profiling analysis relative to control. Format: cell-based. The essentials:
as §1

Assay [4] concerns the target Protein kinase C beta type (Homo sapiens) (UniProt P05771). Nature of the assay: Inhibition of PKCb Lys2 labeling site in human A-375 cells at 5 uM by KiNativ Profiling analysis relative to control. Format: cell-based.
In assay [5] the target is Serine/threonine-protein kinase SIK3 (Homo sapiens) (UniProt Q9Y2K2). Nature of the assay: Inhibition of QSK Lys2 labeling site in human A-375 cells at 5 uM by KiNativ Profiling analysis relative to control. Format: cell-based.
Assay [6] has as its target Serine/threonine-protein kinase mTOR (Homo sapiens) (UniProt P42345). Nature of the assay: Inhibition of FRAP ATP labeling site in human A-375 cells at 0.5 uM by KiNativ Profiling analysis relative to control. Type of assay: cell-based. The essentials:
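Live A375 melanoma cells were treated with compound at 0.5 or 5 μM, then lysed. Lysates were labeled with a lysine-reactive ATP or ADP-biotin probe. The read-out was protection of each kinase probe-labeling site from labeling, relative to control.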

Assay [7] deals with Serine/threonine-protein kinase/endoribonuclease IRE1 (Homo sapiens) (UniProt O75460). Nature of the assay: Inhibition of IRE1 Lys2 labeling site in human A-375 cells at 0.5 uM by KiNativ Profiling analysis relative to control. Type of assay: cell-based.
Assay [8] addresses Tyrosine-protein kinase JAK1 (Homo sapiens) (UniProt P23458). The assay is described as follows: Inhibition of JAK1 in human A-375 cells at 0.5 uM by KiNativ Profiling analysis relative to control. Type of assay: cell-based.
Assay [9] is described as follows: Inhibition of KHS1 Lys2 labeling site in human A-375 cells at 0.5 uM by KiNativ Profiling analysis relative to control. Particulars: condition cancer.
Assay [10] concerns the target Dual specificity mitogen-activated protein kinase kinase 1 (Homo sapiens) (UniProt Q02750). The assay is described as follows: Inhibition of MAP2K1 Lys1 labeling site in human A-375 cells at 0.5 uM by KiNativ Profiling analysis relative to control. Format: cell-based.
The target in assay [11] is Serine/threonine-protein kinase Nek7 (Homo sapiens) (UniProt Q8TDX7). The assay is described as follows: Inhibition of NEK7 Lys2 labeling site in human A-375 cells at 0.5 uM by KiNativ Profiling analysis relative to control. Type of assay: cell-based.
Assay [12] deals with Cyclin-dependent kinase 16 (Homo sapiens) (UniProt Q00536). Nature of the assay: Inhibition of PCTAIRE1 Lys1 labeling site in human A-375 cells at 0.5 uM by KiNativ Profiling analysis relative to control. Type of assay: cell-based.
Assay [13] shares this target. The assay is described as follows: Inhibition of PFTAIRE1 Lys1 labeling site in human A-375 cells at 0.5 uM by KiNativ Profiling analysis relative to control. Type of assay: cell-based.
Assay [14] has as its target Serine/threonine-protein kinase WNK4 (Homo sapiens) (UniProt Q96J92). Nature of the assay: Inhibition of Wnk4 ACT labeling site in human A-375 cells at 0.5 uM by KiNativ Profiling analysis relative to control. Format: cell-based.
The target of assay [15] is Aurora kinase B (Homo sapiens) (UniProt Q96GD4). The assay is described as follows: Inhibition of AurB ATP Loop labeling site in human A-375 cells at 0.05 uM by KiNativ Profiling analysis relative to control. Type of assay: cell-based.
The target of assay [16] is Cyclin-dependent kinase 2 (Homo sapiens) (UniProt P24941). The assay is described as follows: Inhibition of CDK2 Lys1 labeling site in human A-375 cells at 0.05 uM by KiNativ Profiling analysis relative to control. Type of assay: cell-based.
Assay [17] deals with Epidermal growth factor receptor (Homo sapiens) (UniProt P00533). The assay is described as follows: Inhibition of EGFR ACT labeling site harbouring LLGAEEKEYHAEGGKVPIK in human A-375 cells at 0.05 uM by KiNativ Profiling analysis relative to control. Format: cell-based.
The target of assay [18] is Serine/threonine-protein kinase WNK2 (Homo sapiens) (UniProt Q9Y3S1). The assay is described as follows: Inhibition of Wnk2 ACT labeling site in human A-375 cells at 0.05 uM by KiNativ Profiling analysis relative to control. Format: cell-based.
Assay [19] can be described thus: Inhibition of p70S6K Lys2 labeling site in human A-375 cells at 5 uM by KiNativ Profiling analysis relative to control. The following applies: condition cancer.
In assay [20] the target is Mitogen-activated protein kinase 10 (Homo sapiens, UniProt P53779). The assay is described as follows: Inhibition of JNK3 Lys2 labeling site in human Huh-7 cell lysate at 1 uM by KiNativ Profiling analysis relative to control. Format: subcellular.
The target of assay [21] is T1, Mitogen-activated protein kinase 12 (Homo sapiens) (UniProt P53778).
T1 sequence (whole entry): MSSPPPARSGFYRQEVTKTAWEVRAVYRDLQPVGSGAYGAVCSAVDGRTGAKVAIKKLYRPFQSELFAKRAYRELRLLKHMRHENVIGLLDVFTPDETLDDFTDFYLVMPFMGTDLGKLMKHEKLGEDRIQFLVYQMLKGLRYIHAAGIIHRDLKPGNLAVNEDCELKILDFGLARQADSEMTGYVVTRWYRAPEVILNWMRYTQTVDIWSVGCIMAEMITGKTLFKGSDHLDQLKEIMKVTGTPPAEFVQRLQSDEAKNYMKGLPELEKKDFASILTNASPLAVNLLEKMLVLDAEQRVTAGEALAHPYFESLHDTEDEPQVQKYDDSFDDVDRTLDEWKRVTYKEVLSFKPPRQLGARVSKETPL
The assay is described as follows: Inhibition of p38gamma Lys2 labeling site in human Huh-7 cell lysate at 1 uM by KiNativ Profiling analysis relative to control. Type of assay: subcellular.

In assay [22] the test system is MEF. The assay is described as follows: Inhibition of TGF-beta induced p38 MAPK phosphorylation level in wild type mouse MEF cells incubated for 1 hr followed by TGF-beta stimulation by Western blot analysis. Format: functional, cell-based. The following applies: dose <= 500.0 nM.

Sequence of Cyclin-dependent kinase 16 (Homo sapiens) (Q00536 whole entry): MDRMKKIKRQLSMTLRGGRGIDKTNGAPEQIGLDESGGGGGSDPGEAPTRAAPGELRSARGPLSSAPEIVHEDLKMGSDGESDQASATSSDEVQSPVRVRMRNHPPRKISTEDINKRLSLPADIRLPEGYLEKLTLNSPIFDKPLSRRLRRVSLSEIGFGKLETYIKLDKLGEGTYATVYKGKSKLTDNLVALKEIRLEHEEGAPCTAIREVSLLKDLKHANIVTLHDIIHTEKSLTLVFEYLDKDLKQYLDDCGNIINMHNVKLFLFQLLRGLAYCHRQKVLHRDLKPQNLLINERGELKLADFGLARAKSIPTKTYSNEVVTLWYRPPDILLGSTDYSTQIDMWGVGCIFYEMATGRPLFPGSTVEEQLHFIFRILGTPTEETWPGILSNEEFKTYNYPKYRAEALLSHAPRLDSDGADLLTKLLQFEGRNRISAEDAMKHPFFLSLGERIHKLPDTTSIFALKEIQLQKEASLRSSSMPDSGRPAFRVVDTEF
Sequence of Cyclin-dependent kinase 18 (Homo sapiens) (Q07002 whole entry): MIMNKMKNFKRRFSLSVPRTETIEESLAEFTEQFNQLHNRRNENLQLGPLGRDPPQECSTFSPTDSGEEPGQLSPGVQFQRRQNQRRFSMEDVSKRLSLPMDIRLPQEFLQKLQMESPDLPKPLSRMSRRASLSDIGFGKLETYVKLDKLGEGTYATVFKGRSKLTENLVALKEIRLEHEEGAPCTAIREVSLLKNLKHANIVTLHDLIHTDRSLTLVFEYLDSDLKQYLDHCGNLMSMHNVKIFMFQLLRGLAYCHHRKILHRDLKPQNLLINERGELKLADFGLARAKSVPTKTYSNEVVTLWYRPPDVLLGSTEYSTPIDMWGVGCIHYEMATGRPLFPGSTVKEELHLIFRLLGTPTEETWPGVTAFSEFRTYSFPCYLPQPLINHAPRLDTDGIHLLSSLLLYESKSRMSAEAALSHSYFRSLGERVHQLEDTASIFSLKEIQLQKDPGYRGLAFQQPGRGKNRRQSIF
Sequence of Serine/threonine-protein kinase/endoribonuclease IRE1 (Homo sapiens) (O75460 19-977 limits assumed): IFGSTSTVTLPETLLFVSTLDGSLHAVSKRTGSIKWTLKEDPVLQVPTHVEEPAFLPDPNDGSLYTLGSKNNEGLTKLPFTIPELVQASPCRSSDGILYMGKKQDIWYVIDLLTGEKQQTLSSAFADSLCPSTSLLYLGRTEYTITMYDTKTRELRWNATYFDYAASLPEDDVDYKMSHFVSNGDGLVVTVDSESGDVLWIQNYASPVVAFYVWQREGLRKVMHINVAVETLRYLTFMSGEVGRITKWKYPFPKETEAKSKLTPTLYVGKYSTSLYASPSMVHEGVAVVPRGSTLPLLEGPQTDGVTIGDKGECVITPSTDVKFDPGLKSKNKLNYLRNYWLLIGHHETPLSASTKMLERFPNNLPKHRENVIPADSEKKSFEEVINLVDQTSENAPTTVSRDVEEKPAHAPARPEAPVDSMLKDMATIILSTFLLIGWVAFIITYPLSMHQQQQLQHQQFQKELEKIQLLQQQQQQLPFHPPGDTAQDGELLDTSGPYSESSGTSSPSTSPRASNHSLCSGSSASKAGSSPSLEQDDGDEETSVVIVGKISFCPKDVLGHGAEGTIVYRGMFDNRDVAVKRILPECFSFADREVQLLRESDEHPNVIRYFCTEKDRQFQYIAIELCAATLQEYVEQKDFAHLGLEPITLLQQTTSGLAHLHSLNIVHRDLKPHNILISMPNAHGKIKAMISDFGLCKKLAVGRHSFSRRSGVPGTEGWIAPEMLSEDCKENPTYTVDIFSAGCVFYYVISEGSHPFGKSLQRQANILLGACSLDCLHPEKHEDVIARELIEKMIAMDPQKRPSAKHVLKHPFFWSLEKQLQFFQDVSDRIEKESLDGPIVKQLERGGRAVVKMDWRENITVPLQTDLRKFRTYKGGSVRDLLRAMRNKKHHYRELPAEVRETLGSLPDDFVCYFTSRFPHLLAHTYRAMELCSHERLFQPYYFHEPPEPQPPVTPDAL
Sequence of Serine/threonine-protein kinase WNK4 (Homo sapiens) (Q96J92 whole entry): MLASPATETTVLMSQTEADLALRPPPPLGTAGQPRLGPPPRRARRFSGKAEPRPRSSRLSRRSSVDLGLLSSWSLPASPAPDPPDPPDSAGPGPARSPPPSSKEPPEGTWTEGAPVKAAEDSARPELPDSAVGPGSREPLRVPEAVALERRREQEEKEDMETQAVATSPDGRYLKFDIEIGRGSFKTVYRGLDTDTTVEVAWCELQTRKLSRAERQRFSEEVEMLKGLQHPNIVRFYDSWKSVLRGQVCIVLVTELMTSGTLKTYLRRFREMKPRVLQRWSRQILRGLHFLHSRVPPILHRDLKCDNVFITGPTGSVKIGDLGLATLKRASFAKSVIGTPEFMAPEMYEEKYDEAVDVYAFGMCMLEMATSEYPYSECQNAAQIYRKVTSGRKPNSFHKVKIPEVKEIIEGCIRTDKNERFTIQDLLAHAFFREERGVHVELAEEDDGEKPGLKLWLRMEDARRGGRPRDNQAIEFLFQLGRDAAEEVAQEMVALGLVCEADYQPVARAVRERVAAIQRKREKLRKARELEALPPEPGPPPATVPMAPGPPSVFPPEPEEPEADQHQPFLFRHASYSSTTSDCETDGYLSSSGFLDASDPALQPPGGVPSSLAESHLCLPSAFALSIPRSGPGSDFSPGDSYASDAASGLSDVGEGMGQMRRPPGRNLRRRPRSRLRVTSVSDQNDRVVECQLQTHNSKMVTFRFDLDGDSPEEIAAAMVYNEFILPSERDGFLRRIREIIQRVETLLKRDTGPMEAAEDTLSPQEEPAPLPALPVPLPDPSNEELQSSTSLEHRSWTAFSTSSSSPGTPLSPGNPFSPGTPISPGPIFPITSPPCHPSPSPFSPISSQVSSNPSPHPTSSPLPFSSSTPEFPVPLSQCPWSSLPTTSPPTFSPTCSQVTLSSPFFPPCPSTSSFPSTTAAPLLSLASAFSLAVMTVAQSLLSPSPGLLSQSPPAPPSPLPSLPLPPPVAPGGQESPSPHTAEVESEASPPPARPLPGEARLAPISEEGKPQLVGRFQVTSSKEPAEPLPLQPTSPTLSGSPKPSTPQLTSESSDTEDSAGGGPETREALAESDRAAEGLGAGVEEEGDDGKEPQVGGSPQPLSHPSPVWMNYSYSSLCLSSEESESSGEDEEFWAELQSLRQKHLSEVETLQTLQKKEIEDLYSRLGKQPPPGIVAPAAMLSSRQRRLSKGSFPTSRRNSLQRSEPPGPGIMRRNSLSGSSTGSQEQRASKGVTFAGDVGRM
Sequence of Protein kinase C beta type (Homo sapiens) (P05771 2-671 limits assumed): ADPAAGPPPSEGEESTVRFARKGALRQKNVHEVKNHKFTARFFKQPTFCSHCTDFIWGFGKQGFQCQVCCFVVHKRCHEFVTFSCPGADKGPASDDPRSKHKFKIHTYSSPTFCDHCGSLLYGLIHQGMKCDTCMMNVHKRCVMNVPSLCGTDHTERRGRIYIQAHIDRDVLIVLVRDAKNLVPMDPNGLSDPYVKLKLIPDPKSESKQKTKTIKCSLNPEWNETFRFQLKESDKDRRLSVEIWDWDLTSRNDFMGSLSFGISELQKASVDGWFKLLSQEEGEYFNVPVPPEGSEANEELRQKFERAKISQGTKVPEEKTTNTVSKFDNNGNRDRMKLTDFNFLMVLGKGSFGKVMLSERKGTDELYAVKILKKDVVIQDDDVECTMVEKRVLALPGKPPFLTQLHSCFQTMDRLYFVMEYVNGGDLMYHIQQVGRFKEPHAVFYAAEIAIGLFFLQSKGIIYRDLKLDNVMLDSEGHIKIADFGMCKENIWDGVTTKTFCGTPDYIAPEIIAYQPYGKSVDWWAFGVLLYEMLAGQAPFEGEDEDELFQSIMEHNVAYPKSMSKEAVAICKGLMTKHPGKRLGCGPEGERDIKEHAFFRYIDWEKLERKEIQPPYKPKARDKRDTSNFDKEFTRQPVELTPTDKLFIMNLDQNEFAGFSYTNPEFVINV
Sequence of Dual specificity mitogen-activated protein kinase kinase 1 (Homo sapiens) (Q02750 whole entry): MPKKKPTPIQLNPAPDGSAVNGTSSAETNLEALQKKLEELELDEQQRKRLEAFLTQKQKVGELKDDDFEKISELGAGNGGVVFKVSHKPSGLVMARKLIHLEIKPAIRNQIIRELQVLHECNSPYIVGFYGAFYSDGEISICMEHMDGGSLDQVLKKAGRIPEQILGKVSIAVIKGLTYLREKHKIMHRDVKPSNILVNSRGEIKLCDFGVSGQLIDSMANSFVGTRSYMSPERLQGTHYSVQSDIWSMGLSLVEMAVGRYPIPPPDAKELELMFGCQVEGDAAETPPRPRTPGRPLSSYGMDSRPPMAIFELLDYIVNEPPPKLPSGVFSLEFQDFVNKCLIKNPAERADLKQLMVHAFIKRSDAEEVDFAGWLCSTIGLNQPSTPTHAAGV
Sequence of Serine/threonine-protein kinase Nek7 (Homo sapiens) (Q8TDX7 whole entry, looked up): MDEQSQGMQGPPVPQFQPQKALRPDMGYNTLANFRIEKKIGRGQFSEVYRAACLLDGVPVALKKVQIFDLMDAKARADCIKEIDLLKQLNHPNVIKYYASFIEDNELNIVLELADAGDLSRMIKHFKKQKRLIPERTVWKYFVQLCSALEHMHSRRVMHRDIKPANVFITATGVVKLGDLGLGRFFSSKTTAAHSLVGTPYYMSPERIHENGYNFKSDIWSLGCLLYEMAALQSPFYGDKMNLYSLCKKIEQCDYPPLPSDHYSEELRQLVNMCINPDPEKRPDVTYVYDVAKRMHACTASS
Sequence of Cyclin-dependent kinase 10 (Homo sapiens) (Q15131 whole entry): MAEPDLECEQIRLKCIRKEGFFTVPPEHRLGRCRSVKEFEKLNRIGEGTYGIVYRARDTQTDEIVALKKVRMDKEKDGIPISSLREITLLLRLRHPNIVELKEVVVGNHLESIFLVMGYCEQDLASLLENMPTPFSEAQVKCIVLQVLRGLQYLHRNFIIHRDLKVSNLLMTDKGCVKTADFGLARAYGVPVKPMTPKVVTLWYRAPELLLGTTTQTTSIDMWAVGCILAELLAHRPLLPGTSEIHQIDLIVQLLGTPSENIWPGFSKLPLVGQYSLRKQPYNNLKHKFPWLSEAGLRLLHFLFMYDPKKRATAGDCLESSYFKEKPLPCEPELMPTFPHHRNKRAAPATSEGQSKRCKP

Turning to `CCN1CCN(Cc2ccc(NC(=O)c3ccc(C)c(/C=C/c4cnc5[nH]ccc5c4OC)c3)cc2C(F)(F)F)CC1`, the inhibition in assay [1] was determined as 11.5%; in assay [2], 24.3%; in [3] it was 21.3%; in assay [4], 50.2%; in assay [5] it was 28.6%; in assay [6] it was 0.8%. Moreover, the inhibition in assay [7] is -9.6%; in assay [8] it was 5.7%; in assay [10], 4.4%; in [11], 10.7%; in assay [12], 30.2%; in assay [13] it was 11.9%. The inhibition in [14] is 6.9%; in [15], 14.1%; in assay [16], 13.8%; in [17], -6.7%; in assay [18], 10.1%. For the same molecule, the inhibition at 0.5 µM in [9] is 36%. Also, the inhibition at 5 µM in assay [19] is -15.2%.

Regarding `CCN1CCN(Cc2ccc(NC(=O)c3ccc(C)c(Oc4ccnc5[nH]ccc45)c3)cc2C(F)(F)F)CC1`, the inhibition is 65.4% in assay [1]; 73.3% in [2]; 56.6% in assay [3]; 51% in [4]; 29.6% in assay [5]; -3% in assay [6]. Further, the inhibition in assay [7] is 4.5%; in assay [8], 13%; in assay [10], -3.5%; in assay [11], 7.8%; in [12], 47.7%; in [13], 41.3%. For the same molecule, the inhibition in assay [14] was 3.9%; in assay [15] it was 32.5%; in assay [16], 16.1%; in assay [17], 17.5%; in [18], 10.3%. In assay [9], the inhibition at 0.5 µM was -0.3%. Besides, the inhibition at 5 µM in assay [19] was -45.5%.

`CNc1cc(Oc2cc(C(=O)Nc3cc(-n4cnc(C)c4)cc(C(F)(F)F)c3)ccc2C)ncn1`: the inhibition is 18.4% in [20], 5.5% in [21] and “Dose-Dependent Effect” in assay [22].

Regarding `CNc1cc(Oc2cc(C(=O)Nc3cc(N4CCN(C)CC4)cc(C(F)(F)F)c3)ccc2C)ncn1`, the inhibition in [20] was 7%; in assay [21], 12.8%; in assay [22], “Dose-Dependent Effect”.
